The nature of assay [1]: Inhibition of ACSL in mouse solubilized bEND.3 cells using [14C]-palmitic acid as substrate after 2 mins by liquid scintillation spectrometric analysis. Conditions: BEND3, 2 min. In a few lines: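 ACSL activity in solubilized bEND3 brain endothelial cells; reaction velocity measured across a range of inhibitor concentrations. EC50 obtained by fitting velocity vs. inhibitor concentration to a constrained three-parameter log(inhibitor) vs. response function.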

The species named for assay [2] is Mus musculus. Briefly: Effect on mean extractable lipid mass in mouse bEND.3 cells at 15 uM relative to control. The format is functional, cell-based. In a few lines:
(§1)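 In situ assay in intact bEND3 brain endothelial cells given [14C]-palmitic acid; test agents at 15 μM (triacsin C reference at 1.5 μM). Radioactivity measured in the extractable lipid fraction, the aqueous layer and the media, with total recovery summed (lipid + aqueous + media); lipid mass extracted also determined. Treated groups compared with control by one-way ANOVA and Dunnett's t test; n = 3 to 9 independent experiments.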

Assay [3] is filed under the species Mus musculus. Briefly: Inhibition of ACSL in mouse solubilized bEND.3 cells using [14C]-palmitic acid as substrate assessed as effect on total recovery of radioactive substrate at 15 uM after 2 hrs by liquid scintillation spectrometric analysis. The gist of the method:
as §1

For assay [4], the species on record is Mus musculus. Put plainly: Inhibition of ACSL in mouse solubilized bEND.3 cells using [14C]-palmitic acid as substrate assessed as decrease in radioactivity in aqueous layer at 15 uM after 2 hrs by liquid scintillation spectrometric analysis.
For assay [5], the species on record is Mus musculus. Put plainly: Inhibition of ACSL in mouse solubilized bEND.3 cells using [14C]-palmitic acid as substrate assessed as increase in unincorporated radioactivity in media at 15 uM after 2 hrs by liquid scintillation spectrometric analysis. The gist of the method:
as §1

The species named for assay [6] is Mus musculus. Put plainly: Inhibition of ACSL in mouse […] bEND.3 cells assessed as inhibition of [14C]-palmitate incorporation into extractable lipids at 15 uM after 2 hrs by liquid scintillation spectrometric analysis. In a few lines: as §1
Assay [7] is filed under the species Mus musculus. Briefly: Inhibition of ACSL in mouse solubilized bEND.3 cells using [14C]-palmitic acid as substrate assessed as effect on total recovery of radioactive substrate at 1.5 uM after 2 hrs by liquid scintillation spectrometric analysis. The gist of the method:
(§2)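 Intact bEND3 brain endothelial cells were labelled with [14C]-palmitic acid with inhibitor at a single concentration, against untreated control cultures. Radioactivity was measured in the extractable lipid fraction, the aqueous fraction and the medium, and total recovery was summed (lipid + aqueous + media). Lipid mass was expressed as % of control. Groups were compared with control by one-way ANOVA and Dunnett's test; n = 3 to 9 independent experiments.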

The species named for assay [8] is Mus musculus. Briefly: Inhibition of ACSL in mouse solubilized bEND.3 cells using [14C]-palmitic acid as substrate assessed as increase in unincorporated radioactivity in media at 1.5 uM after 2 hrs by liquid scintillation spectrometric analysis. In a few lines: as §2
Assay [9] is filed under the species Mus musculus. Put plainly: Inhibition of ACSL in mouse solubilized bEND.3 cells using [14C]-palmitic acid as substrate assessed as decrease in radioactivity in aqueous layer at 1.5 uM after 2 hrs by liquid scintillation spectrometric analysis.
The species named for assay [10] is Mus musculus. Put plainly: Inhibition of ACSL in mouse […] bEND.3 cells assessed as inhibition of [14C]-palmitate incorporation into extractable lipids at 1.5 uM after 2 hrs by liquid scintillation spectrometric analysis. The gist of the method:
as §2

The species entered for assay [11] is Mus musculus. Briefly: Effect on mean extractable lipid mass in mouse bEND.3 cells at 1.5 uM relative to control. The format is functional, cell-based. The gist of the method: as §2
For assay [12], the system named is Leukocyte. Put plainly: Inhibition of Sprague-Dawley rat leukocytes recruitment assessed as inhibition of cell extravasation in unbranched post-capillary venules of mesentery at 5 uM measured at 120 mins. Type of assay: functional, tissue-based. In a few lines:
(§3)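 Recruitment was induced by L-NAME. Rolling, adhesion and extravasation were counted in post-capillary venules of the mesentery at 120 min. Compound was present at 5 or 50 μM, and vehicle-alone controls were run. Results are mean ± SEM of 3 to 7 independent experiments.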

Assay [13] relates to Leukocyte. Briefly: Inhibition of Sprague-Dawley rat leukocytes recruitment assessed as inhibition of cell adhesion in unbranched post-capillary venules of mesentery at 5 uM measured at 120 mins. Type of assay: functional, tissue-based. The gist of the method: as §3
Assay [14] deals with Leukocyte. Briefly: Inhibition of Sprague-Dawley rat leukocytes recruitment assessed as inhibition of cell rolling in unbranched post-capillary venules of mesentery at 5 uM measured at 120 mins. The format is functional, tissue-based. In a few lines: as §3
In assay [15] the test system is Leukocyte. Briefly: Inhibition of Sprague-Dawley rat leukocytes recruitment assessed as inhibition of cell extravasation in unbranched post-capillary venules of mesentery at 50 uM measured at 120 mins. Type of assay: functional, tissue-based. In a few lines:
(§4)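 Leukocyte recruitment induced by L-NAME, used as an ischemia model, in post-capillary venules of the mesentery. Rolling, adhesion and extravasation scored at 120 minutes with or without compound at 5 or 50 μM; vehicle-alone group included. Mean ± SEM of 3 to 7 independent experiments.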

The subject of assay [16] is Leukocyte. Briefly: Inhibition of Sprague-Dawley rat leukocytes recruitment assessed as inhibition of cell adhesion in unbranched post-capillary venules of mesentery at 50 uM measured at 120 mins. The format is functional, tissue-based. The gist of the method:
as §4

Assay [17] deals with Leukocyte. Put plainly: Inhibition of Sprague-Dawley rat leukocytes recruitment assessed as inhibition of cell rolling in unbranched post-capillary venules of mesentery at 50 uM measured at 120 mins. Type of assay: functional, tissue-based. The gist of the method: as §4

Molecules are shown by their SMILES. pEC50: −log10 of the molar value. Active and inactive are the calls of the source. No cut-off for these calls is given here.

Take `CCC/C=C/C/C=C/C=C/Cn1oc(=O)[nH]c1=O`: the pEC50 in assay [1] is 4.27.

`C=CCCCCCCCCCn1oc(=O)[nH]c1=O` gave a pEC50 in assay [1] of 5.04.

Turning to `C=CCCCCCCCCCNc1ccc(C(=O)O)c(O)c1`, in the assay listed under Mus musculus [2], the result was inactive. In addition, the inhibition entry in the assay filed under Mus musculus [3], in the assay listed under Mus musculus [4], in the assay filed under Mus musculus [5] and in the assay listed under Mus musculus [6] was “Active” in each case. Further, the pEC50 in assay [1] is 5.16.

As to `C=CCCCCCCCCCN(O)/N=N/c1ccc(C(=O)O)cc1`, in [1], the negative logarithm of the EC50 (pEC50) was 4.14.

For the molecule `CCC/C=C/C/C=C/C=C/C=N/NN=O` [TRIACSIN C], the inhibition entry in the assay listed under Mus musculus [7], in the assay filed under Mus musculus [8], in the assay filed under Mus musculus [9], in the assay filed under Mus musculus [10], in the assay on Leukocyte [12] and in the assay on Leukocyte [13] was “Active” in each case. Also, in the assay with Leukocyte [14], the inhibition result was “Active”. Also, in the assay filed under Mus musculus [11], the result was inactive. In assay [1], the pEC50 is 6.45.

Take `C=CCCCCCCCCCNO`: in the assay filed under Mus musculus [2], the outcome was inactive. Also, the inhibition entry in the assay on Leukocyte [15], in the assay on Leukocyte [16], in the assay with Leukocyte [17], in the assay filed under Mus musculus [3], in the assay filed under Mus musculus [4] and in the assay listed under Mus musculus [5] was “Active” each time. Besides, the inhibition result in the assay filed under Mus musculus [6] was “Active”. In [1], this molecule gave a pEC50 of 4.15.

As for `C=CCCCCCCCCCNc1ccc(C(=O)O)cc1`, the outcome in the assay listed under Mus musculus [2] was inactive. Besides, the inhibition result in the assay listed under Mus musculus [3], in the assay listed under Mus musculus [4], in the assay filed under Mus musculus [5] and in the assay filed under Mus musculus [6] was “Active” each time. In assay [1], the negative logarithm of the EC50 (pEC50) was 5.31.

Turning to `CCC/C=C/C/C=C/C=C/CNc1ccc(C(=O)O)cc1`, the result in the assay listed under Mus musculus [2] was inactive. In addition, the inhibition entry in the assay on Leukocyte [15], in the assay with Leukocyte [12], in the assay with Leukocyte [16], in the assay on Leukocyte [13], in the assay on Leukocyte [17] and in the assay on Leukocyte [14] was “Active” in each case. Besides, the inhibition result in the assay filed under Mus musculus [3], in the assay listed under Mus musculus [4], in the assay listed under Mus musculus [5] and in the assay filed under Mus musculus [6] was “Active” in each case. For the same molecule, in assay [1], the negative-log EC50 (pEC50) was 5.23.

Regarding `CCC/C=C/C/C=C/C=C/CN(O)/N=N/c1ccc(C(=O)O)cc1`, the negative logarithm of the EC50 (pEC50) in [1] is 4.13.

As for `CCC/C=C/C/C=C/C=C/CNN1CCCS1(=O)=O`, the pEC50 in assay [1] was 3.79.

As for `CCC/C=C/C/C=C/CN(O)/N=N/c1ccc(C(=O)O)cc1`, the result in the assay filed under Mus musculus [2] was inactive. Also, the inhibition entry in the assay listed under Mus musculus [3], in the assay listed under Mus musculus [4], in the assay filed under Mus musculus [5] and in the assay filed under Mus musculus [6] was “Active” in each case. The negative-log EC50 (pEC50) in assay [1] was 4.57.

`CCC/C=C/C/C=C/C=C/CNO` showed a negative-log EC50 (pEC50) in assay [1] of 4.83.

As to `CCC/C=C/C/C=C/C=N/N1CCCS1(=O)=O`, the result in the assay listed under Mus musculus [2] was Active. Further, the inhibition result in the assay filed under Mus musculus [4] and in the assay filed under Mus musculus [5] was “inactive” in each case. Also, the pEC50 in assay [1] was 3.77.
